In the library only some 8.4% were active in any assay of this set; here they are far more common.
Cav32 inh – blocks human Cav3.2 T-type calcium channel; Cav3.2-expressing cells, Fluo-4 calcium fluorescence FDSS; active compounds read low; O95180; 4% of 100,000 active; B-score at 10 µM;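 active = single-dose well whose peak fluorescence ratio is a statistical outlier from its plate by either plate-standardised score or position-corrected B-score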
PostGolgi ctrl – yeast control strain growth, post-Golgi counter-screen; 5% of 98,000 active; AID 738; efflux-deficient yeast background strain, growth absorbance A615, 16 h; inhibition, % at 10 µM
PostGolgi yeast – growth inhibition of a yeast mutant, post-Golgi transport screen; post-Golgi transport phenotypic cell assay; inhibition, % at 10 µM; 0.9% of 98,000 active; AID 739;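 note: yeast cells grown in 1536-well plates; yeast grown about 18 h at 30C before absorbance read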
tolC growth inh – E. coli tolC mutant growth inhibition. E. coli BW25113 tolC mutant growth, OD615. growth inhibition, % at 10 µM (by protocol). 2.2% of 65,000 active;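 active = growth inhibition at or above a cutoff equal to the mean over every tested compound plus 3 SD, cut at about 60% in these data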;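 note: growth measured after 20 h incubation at 37 °C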
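signal = optical density read at 615 nm | test system = E. coli ΔtolC::kan strain BW25113 | timing = 20 h compound exposure of bacteria at 37 °C | buffer or medium = LB medium plus 50 µg/mL kanamycin | compound dosing = 10 µM final, single dose | evaluation = % inhibition of E. coli growth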
Ecoli WT expand – blocks growth of wild type E. coli BW25113 | OD600 absorbance | growth inhibition, % at 100 µM | 0.15% of 98,000 active | AID 710;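 active = growth inhibition above about 50% at one test dose, limit read from the data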;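 note: growth measured after 20 h incubation at 37 °C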
Of the large screens only hits and unclear results are named; the others gave an inactive call. Cut-off read from the data, not from the text of the source, unless noted: active = inhibition above about 30%; inactive = the rest.

O=S1(=O)CCC(N=Cc2cc(Br)ccc2O)C1 (configuration not stated)	Cav32 inh -12
COc1ccccc1C(=O)Nc1nnc(-c2ccc(F)cc2)o1	none
O=C(NCCc1cccs1)C1CC(c2ccccc2[N+](=O)[O-])=NO1 (configuration not stated)	none (no result: tolC growth inh)
S=C(NCc1ccco1)N1CCN(Cc2ccc(Cl)cc2Cl)CC1	Cav32 inh -3.64, PostGolgi ctrl 31.8 (no result: tolC growth inh)
COc1cc(Cn2c(C(=O)O)cc3sccc32)cc(OC)c1OC	none
CC(=O)N1N=C(c2ccc3nccnc3c2)CC1c1ccccc1 (configuration not stated)	none (no result: tolC growth inh)
CCCNC(=O)c1c(N)n(-c2cccc(OC)c2)c2nc3ccccc3nc12	PostGolgi ctrl 50, PostGolgi yeast 33
Cc1cc(C)cc(N(CC(=O)NCCSc2ccccn2)S(=O)(=O)c2ccccc2)c1	PostGolgi ctrl 31 (no result: tolC growth inh)
CC(C)(C)C(=O)c1sc2nc(-c3cccs3)cc(C(F)(F)F)c2c1N	Cav32 inh -8.3 (no result: tolC growth inh)
O=S(=O)(c1cccs1)N1CCN(CC(O)COc2cc(Cl)ccc2Cl)CC1 (configuration not stated)	PostGolgi ctrl 33
O=C(Nc1nc(-c2ccccc2)c(-c2ccccc2)o1)c1ccc(F)cc1	Cav32 inh -5.8, PostGolgi ctrl 85, PostGolgi yeast 98 (no result: tolC growth inh)
Cc1ccc(NC(=O)c2cccc(N3C(=O)CCC3=O)c2)nc1	none
CC(C)(C)c1cc(Br)ccc1OCC(=O)Nc1ncn[nH]1	PostGolgi ctrl 30
CCOc1ccc(C2OC(=O)Cc3cc(OC)c(OC)cc32)cc1 (configuration not stated)	none (no result: tolC growth inh)
Cc1ccc(-c2cc3nc(C)cc(NCc4ccco4)n3n2)cc1	PostGolgi ctrl 33
CCCC(C)NC(=O)c1ccc2[nH]c3c(c2c1)CC(C)CC3 (configuration not stated)	Cav32 inh -5 (no result: tolC growth inh)
CSc1ccc(S(=O)(=O)NC2CCCCCC2)cc1	PostGolgi ctrl 70
CN=c1scc(C)n1/N=C/c1ccc(O)c(O)c1O	none (no result: tolC growth inh)
CCOc1ccc(-n2c(Cc3ccccc3)nnc2SCc2c(C)noc2C)cc1	Cav32 inh -4.3
COc1ccc(C2OC34CCCCC3C(C#N)(C#N)C2(C#N)C(=N)O4)cc1 (configuration not stated)	none (no result: tolC growth inh)
CCc1ccc(N(CC(=O)Nc2ccc(OC)cc2OC)S(C)(=O)=O)cc1	none
CC(C)C(C)(C#N)NC(=O)CSc1nnc(C(F)(F)F)n1C (configuration not stated)	none (no result: Cav32 inh, tolC growth inh)
Cn1cc(C(=O)c2ccc(Cl)cc2Cl)cc1C(=O)N/N=C(\N)COc1ccc(Cl)cc1Cl	none (no result: Cav32 inh, tolC growth inh)
COc1ccc(C(=O)NC(=S)NNC(=O)Cc2cccs2)cc1	Cav32 inh -4.9 (no result: tolC growth inh)
CCOC(=O)N1CCC(N(C(=O)Nc2ccccc2)C(C)CC)CC1 (configuration not stated)	none
O=C(Nc1ccc2c(c1)OCCO2)C1CCCN(S(=O)(=O)Cc2ccccc2)C1 (configuration not stated)	none
Clc1ccc(Cn2ncc3c(N4CCCCC4)ncnc32)c(Cl)c1	tolC growth inh 73 (no result: Cav32 inh)
O=C(Nc1ccc2c(c1)OCO2)N1CCOCC1	none
CC(=O)Nc1ccc(S(=O)(=O)Nc2nc3ccccc3nc2N2CCCCCC2)cc1	none (no result: tolC growth inh)
COc1ccc(C(O)c2nccn2Cc2ccccc2)cc1 (configuration not stated)	none
CC(C)Cn1c(C(C)C)nc([N+](=O)[O-])c1Sc1ccc(Cl)cn1	Cav32 inh -5.8 (no result: PostGolgi ctrl, PostGolgi yeast, tolC growth inh, Ecoli WT expand)
Cc1cc(C)c(S(=O)(=O)c2ccccc2)c(OC(=O)c2c(Cl)cccc2Cl)n1	Cav32 inh -4.6, PostGolgi yeast 49 (no result: tolC growth inh)
CCCCC(=O)Nc1ccc(C(=O)Nc2nc(CC(=O)OCC)cs2)cc1	none (no result: tolC growth inh)
O=C(NCCO)c1ccc2[nH]c3c(c2c1)CCCC3	none
Cc1scc(C(=O)Nn2cnnc2)c1-c1ccccc1	PostGolgi ctrl 33
O=C(/C=C/c1ccccc1Cl)NCCc1ccccc1	none (no result: tolC growth inh)
N#Cc1cc2c(nc1SCc1ccncc1)CCC2	none
Fc1ccc(Cn2c(SCc3ccc(F)c(C(F)(F)F)c3)nnc2C(F)(F)F)cc1	none (no result: tolC growth inh)
C#C[C@]1(O)CC[C@H]2[C@@H]3CCC4=Cc5oncc5C[C@]4(C)[C@H]3CC[C@@]21C	Cav32 inh -4.5 (no result: PostGolgi ctrl, PostGolgi yeast, tolC growth inh, Ecoli WT expand)
COc1ccc2ccccc2c1C(O)c1nccn1C (configuration not stated)	Cav32 inh -5.6
O=C(COn1nnc2ccc(Cl)cc21)NC12CC3CC(CC(C3)C1)C2	PostGolgi ctrl 52 (no result: tolC growth inh)
CC(C)CCNC(=O)c1c(CSc2ccccc2)noc1C(=O)NCc1ccccc1	none (no result: PostGolgi ctrl, PostGolgi yeast, tolC growth inh, Ecoli WT expand)
CCOC(=O)C[C@H]1c2ccccc2S(=O)(=O)N1C1CC1	none (no result: PostGolgi ctrl, PostGolgi yeast, tolC growth inh, Ecoli WT expand)
COCCn1c(=S)[nH]c2cc(C(=O)N3CCc4ccccc43)ccc2c1=O	PostGolgi ctrl 96
COc1cccc(C(=O)Nc2cccc(SC)c2)c1	PostGolgi ctrl 30.2
CCCC(C)C(=O)Nc1ccc2c(c1)OCCO2 (configuration not stated)	none
Cc1cc(/C=C(\C#N)C(=O)NCc2cccs2)c(C)n1-c1ccccc1F	Cav32 inh -4.8 (no result: tolC growth inh)
CCOC(=O)N1CCN(C(=O)c2ccc3c(c2)sc2nc(-c4ccc(OC)cc4)cn23)CC1	none
CC1=C(C(=O)OCc2ccccc2)C(c2ccc(Cl)cc2Cl)NC(=O)N1CCCC(=O)O (configuration not stated)	none (no result: PostGolgi ctrl, PostGolgi yeast, tolC growth inh, Ecoli WT expand)
O=C(Nc1cccc(-c2nnn(CC(=O)N3CCc4ccccc4C3)n2)c1)C1CCC1	Cav32 inh -4.4
COc1ccccc1/C=C/C(=O)N1CCOCC1	PostGolgi ctrl 35 (no result: tolC growth inh)
Cc1cc(Oc2cnn(C(C)(C)C)c(=O)c2Cl)cc(C(C)C)c1	none (no result: PostGolgi ctrl, PostGolgi yeast, tolC growth inh, Ecoli WT expand)
Cc1ccc(C2C(C#N)=C(N)SC(N)=C2C#N)c(C)c1	none
O=C(Nc1ccc2c(c1)OCCO2)C1CCN(c2nnnn2-c2ccccc2)CC1	none
COc1ccc(O)c(/C=N/Nc2nc(Nc3ccccc3)nc(-n3nc(C)cc3C)n2)c1	Cav32 inh -4.4 (no result: tolC growth inh)
CCCCc1c(C)c2cc(C)ccc2[nH]c1=O	PostGolgi ctrl 33 (no result: tolC growth inh)
COc1cccc(-c2nc(N3CC(C)CC(C)C3)c3ccccc3n2)c1O (configuration not stated)	PostGolgi ctrl 75
O=C(NCc1ccc(Cl)cc1)C(=O)NCC1OCCN1S(=O)(=O)c1cccs1 (configuration not stated)	Cav32 inh -6 (no result: PostGolgi ctrl, PostGolgi yeast, tolC growth inh, Ecoli WT expand)
COC(=O)C1N[C@@H]([C@@H](NC(=O)COc2ccccc2)C(=O)NCc2ccsc2)SC1(C)C (some centres not stated)	none (no result: PostGolgi ctrl, PostGolgi yeast, tolC growth inh, Ecoli WT expand)
O=C(C1CC(c2cccc(Br)c2)=NO1)N1CCc2ccccc2C1 (configuration not stated)	Cav32 inh -4.4 (no result: tolC growth inh)
Cc1ccc(OCCNC(=O)/C=C/c2ccc([N+](=O)[O-])cc2)cc1C	none (no result: tolC growth inh)
COC(=O)c1[nH]c2ccc(F)cc2c1NC(=O)CCN1CCN(Cc2ccc3c(c2)OCO3)CC1	none
N[C@@H](Cc1ccc(O)cc1)c1nnc([C@H](CCC(=O)O)NC(=O)C2CCNCC2)o1	none (no result: PostGolgi ctrl, PostGolgi yeast, tolC growth inh, Ecoli WT expand)
O=C(Cc1cnn(-c2ccccc2)c1)c1ccc(O)c(O)c1O	none (no result: tolC growth inh)
O=C(COC(=O)C1(c2ccccc2F)CCCC1)N1CCN(C(=O)c2ccco2)CC1	none
O=C(O)C1C2C=CC(O2)C1C(=O)NCCCn1ccnc1 (configuration not stated)	none
COC(=O)C1=C(C)NC2=C(C(=O)CCC2)C1c1cn(Cc2ccc(Cl)cc2Cl)nc1-c1ccccc1 (configuration not stated)	Cav32 inh -7.3 (no result: tolC growth inh)
COc1cnc(-c2ccccn2)nc1Sc1ccc(Cl)cc1	PostGolgi ctrl 34.6 (no result: tolC growth inh)
Cc1ccc(/C=N/NC(=O)c2csc3c2CCCC3)cc1	Cav32 inh -4.9, PostGolgi ctrl 32 (no result: tolC growth inh)
C=CCn1c(NC(=O)c2ccccc2)c(C#N)c2nc3ccccc3nc21	tolC growth inh 89 (no result: Cav32 inh, PostGolgi ctrl, PostGolgi yeast, Ecoli WT expand)
CCN(C(=O)CCN1C(=O)c2ccccc2C1=O)C1CCCCC1	none
